Columns and labels:
[1] = molecular target: T1, Hepatic sodium/bile acid cotransporter (Homo sapiens, UniProt Q14973); assay: Inhibition of human NTCP expressed in human HepG2 cells assessed as decrease in NTCP surface expression at 2 uM incubated for 2 hrs by DAPI staining based analysis; assay type: cell-based; settings: hepg2, 2 h
T1 sequence (Q14973 whole entry): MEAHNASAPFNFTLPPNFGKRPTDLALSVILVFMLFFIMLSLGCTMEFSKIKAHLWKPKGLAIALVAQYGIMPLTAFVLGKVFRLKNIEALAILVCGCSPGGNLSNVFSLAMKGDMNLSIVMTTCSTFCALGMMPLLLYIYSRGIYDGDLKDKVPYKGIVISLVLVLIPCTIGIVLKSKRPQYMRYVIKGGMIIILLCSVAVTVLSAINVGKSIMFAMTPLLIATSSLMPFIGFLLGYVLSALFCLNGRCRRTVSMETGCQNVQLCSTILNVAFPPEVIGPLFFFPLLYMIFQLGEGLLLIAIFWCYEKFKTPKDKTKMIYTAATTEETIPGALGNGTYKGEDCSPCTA
In short: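 HepG2-NTCP cells treated 2 h with DMSO, compound or TLCA at 2 μM, then immunostained for NTCP to assess cell-surface distribution.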

[2] = Intrinsic clearance in human liver microsomes at 1 uM preincubated for 5 mins followed by NADPH addition and measured upto 60 mins by LC-MS analysis; assay type: ADME, Microsome; settings: read-out: CLH
In short: (§1)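 Human or mouse liver microsomes, final 1 mg/mL in 0.05 M phosphate buffer pH 7.4; compound final 1 μM, preincubated 37 °C 5 min, started with 1 mM NADPH; sampled at 0, 5, 15, 30, 60 min, methanol quench, −20 °C 1 h, centrifuged, supernatant by LC–MS.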

[3] = Intrinsic clearance in rat liver microsomes at 1 uM preincubated for 5 mins followed by NADPH addition and measured upto 60 mins by LC-MS analysis; assay type: ADME, Microsome; settings: time 65 min, read-out: CLH
[4] = system: Hepatitis B virus; assay: Antiviral activity against HBV infected in human HepG2-NTCP cells assessed as reduction in HBeAg secretion cells inoculated with virus for 4 hrs at room temperature and 37 degree C for 24 hrs followed inoculum changed with PMM medium for every 2 days until day 5 post infection by ELISA; assay type: functional, organism-based
[5] = Intrinsic clearance in mouse liver microsomes at 1 uM preincubated for 5 mins followed by NADPH addition and measured upto 60 mins by LC-MS analysis; assay type: ADME, Microsome; settings: read-out: CLH; in short: as §1

Row | SMILES | inhibition (INH) [1] | microsomal CLint at 1 µM [2] [µL/min/mg] | microsomal CLint at 1 µM [3] [µL/min/mg] | IC50 [4] [nM] | microsomal CLint at 1 µM [5] [µL/min/mg]
1 | CC[C@@H]1NC(=O)[C@H]([C@@H]2O[C@@H](Sc3cccc(NCc4ccccc4)c3)C[C@H]2C)N(C)C(=O)[C@H](C(C)C)N(C)C(=O)[C@H](CC(C)C)N(C)C(=O)[C@H](CC(C)C)N(C)C(=O)[C@@H](C)NC(=O)[C@H](C)NC(=O)[C@H](CC(C)C)N(C)C(=O)[C@H](C(C)C)NC(=O)[C@H](CC(C)C)N(C)C(=O)CN(C)C1=O |  | 6.1 | 1.4 | 171 | 2.1
2 | CC[C@@H]1NC(=O)[C@H]([C@@H]2O[C@@H](Sc3cccc(OCc4ccc(F)cc4)c3)C[C@H]2C)N(C)C(=O)[C@H](C(C)C)N(C)C(=O)[C@H](CC(C)C)N(C)C(=O)[C@H](CC(C)C)N(C)C(=O)[C@@H](C)NC(=O)[C@H](C)NC(=O)[C@H](CC(C)C)N(C)C(=O)[C@H](C(C)C)NC(=O)[C@H](CC(C)C)N(C)C(=O)CN(C)C1=O |  | 7.7 | 2 | 206 | 0.3
3 | CCOc1cccc(S[C@H]2C[C@@H](C)[C@H]([C@H]3C(=O)N[C@@H](CC)C(=O)N(C)CC(=O)N(C)[C@@H](CC(C)C)C(=O)N[C@@H](C(C)C)C(=O)N(C)[C@@H](CC(C)C)C(=O)N[C@@H](C)C(=O)N[C@H](C)C(=O)N(C)[C@@H](CC(C)C)C(=O)N(C)[C@@H](CC(C)C)C(=O)N(C)[C@@H](C(C)C)C(=O)N3C)O2)c1 |  | 18.5 | 2.3 | 181 | 4
4 | CCCCc1ccc(S[C@H]2C[C@@H](C)[C@H]([C@H]3C(=O)N[C@@H](CC)C(=O)N(C)CC(=O)N(C)[C@@H](CC(C)C)C(=O)N[C@@H](C(C)C)C(=O)N(C)[C@@H](CC(C)C)C(=O)N[C@@H](C)C(=O)N[C@H](C)C(=O)N(C)[C@@H](CC(C)C)C(=O)N(C)[C@@H](CC(C)C)C(=O)N(C)[C@@H](C(C)C)C(=O)N3C)O2)cc1 |  | 6.1 | 4 | 262 | 2.5
5 | CC[C@@H]1NC(=O)[C@H]([C@@H]2O[C@@H](Sc3cccc(OCc4ccc(F)cc4C)c3)C[C@H]2C)N(C)C(=O)[C@H](C(C)C)N(C)C(=O)[C@H](CC(C)C)N(C)C(=O)[C@H](CC(C)C)N(C)C(=O)[C@@H](C)NC(=O)[C@H](C)NC(=O)[C@H](CC(C)C)N(C)C(=O)[C@H](C(C)C)NC(=O)[C@H](CC(C)C)N(C)C(=O)CN(C)C1=O |  |  | 0.8 | 122 | 7.1

The next lines start with the values.

Row | inhibition (INH) [1] | microsomal CLint at 1 µM [2] [µL/min/mg] | microsomal CLint at 1 µM [3] [µL/min/mg] | IC50 [4] [nM] | microsomal CLint at 1 µM [5] [µL/min/mg] | SMILES
6 | Active |  |  |  |  | C[C@H](CCC(=O)NCCS(=O)(=O)O)[C@H]1CC[C@H]2[C@@H]3CC[C@@H]4C[C@H](O)CC[C@]4(C)[C@H]3CC[C@]12C [TAUROLITHOCHOLIC ACID]
7 |  | 4.2 |  | 116 | 2.2 | CC[C@@H]1NC(=O)[C@H]([C@@H]2O[C@@H](Sc3cc(Cl)cc(OC)c3)C[C@H]2C)N(C)C(=O)[C@H](C(C)C)N(C)C(=O)[C@H](CC(C)C)N(C)C(=O)[C@H](CC(C)C)N(C)C(=O)[C@@H](C)NC(=O)[C@H](C)NC(=O)[C@H](CC(C)C)N(C)C(=O)[C@H](C(C)C)NC(=O)[C@H](CC(C)C)N(C)C(=O)CN(C)C1=O
8 |  | 10.2 | 0.7 | 117 | 5.5 | CC[C@@H]1NC(=O)[C@H]([C@@H]2O[C@@H](Sc3cc(OC)cc(OC)c3)C[C@H]2C)N(C)C(=O)[C@H](C(C)C)N(C)C(=O)[C@H](CC(C)C)N(C)C(=O)[C@H](CC(C)C)N(C)C(=O)[C@@H](C)NC(=O)[C@H](C)NC(=O)[C@H](CC(C)C)N(C)C(=O)[C@H](C(C)C)NC(=O)[C@H](CC(C)C)N(C)C(=O)CN(C)C1=O
9 |  | 14.8 | 2 | 101 | 3.3 | CC[C@@H]1NC(=O)[C@H]([C@@H]2O[C@@H](Sc3ccc(Cl)c(OC)c3)C[C@H]2C)N(C)C(=O)[C@H](C(C)C)N(C)C(=O)[C@H](CC(C)C)N(C)C(=O)[C@H](CC(C)C)N(C)C(=O)[C@@H](C)NC(=O)[C@H](C)NC(=O)[C@H](CC(C)C)N(C)C(=O)[C@H](C(C)C)NC(=O)[C@H](CC(C)C)N(C)C(=O)CN(C)C1=O
10 |  | 7.7 | 3 |  | 2.1 | CC[C@@H]1NC(=O)[C@H]([C@@H]2O[C@H](Sc3cccc(OCc4ccccc4)c3)C[C@H]2C)N(C)C(=O)[C@H](C(C)C)N(C)C(=O)[C@H](CC(C)C)N(C)C(=O)[C@H](CC(C)C)N(C)C(=O)[C@@H](C)NC(=O)[C@H](C)NC(=O)[C@H](CC(C)C)N(C)C(=O)[C@H](C(C)C)NC(=O)[C@H](CC(C)C)N(C)C(=O)CN(C)C1=O
